3 compounds from ChEMBL document CHEMBL2429718, “MT-Stabilizer, Dictyostatin, Exhibits Prolonged Brain Retention and Activity: Potential Therapeutic Implications” (ACS Med Chem Lett, 2013) can be followed below.

Calls of active or inactive are those of the source. No cut-off for these calls is given here.

The subject of one data set is Brain. Kind of data set: Stabilization of microtubule brain in CD1 mouse assessed as increase in acetylated alpha-tubulin at 5 mg/kg, ip administered as single dose measured after 7 days relative to vehicle-treated control. In kind it is functional, organism-based. Details: dose 5 mg/kg. Summed up: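 Wild-type mice received one i.p. dose of 5 mg/kg, with DMSO as vehicle control, and 3 mice per treatment. Brains were collected 7 days later and the acetylated α-tubulin to α-tubulin ratio was measured. The mean ratio of treated mice was normalized to that of vehicle-treated mice.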

Data set [1] in a line: Fraction unbound in CD1 mouse brain at 5 mg/kg, ip administered as single dose. The data set is classed as ADME, organism-based. Also noted: dose 5 mg/kg, route intraperitoneal. The settings on record: in vivo.
Data set [2] in a line: AUC (0.5 to 16 hrs) in CD1 mouse brain at 5 mg/kg, ip administered as single dose at 4 hrs. The data set is classed as ADME, organism-based. Details: time 0.5-16 hr, dose 5 mg/kg, route intraperitoneal.
Data set [3] can be described thus: Drug uptake in CD1 mouse brain at 5 mg/kg, ip administered as single dose at 4 hrs. Details: dose 5 mg/kg, route intraperitoneal. The data set is classed as ADME, organism-based. As to conditions: read-out: Drug uptake. Summed up: (§1)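 CD1 mice received one i.p. dose of 5 mg/kg. Blood and brain were taken from groups of animals at several times after dosing, with n = 3 mice per time point, and compound levels were measured in plasma and brain. Exposure was expressed as AUC over 0.25–4 h. Concentrations at 4 h and 16 h are given as mean ± SD.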

Data set [4] in a line: Drug uptake in CD1 mouse brain at 5 mg/kg, ip administered as single dose at 16 hrs. The data set is classed as ADME, organism-based. Details: dose 5 mg/kg, route intraperitoneal. The settings on record: read-out: Drug uptake. The gist of the method: as §1
The nature of data set [5]: (§2) Plasma concentration in CD1 mouse at 5 mg/kg, ip administered as single dose at 16 hrs. The data set is classed as ADME, organism-based. Details: dose 5 mg/kg, route intraperitoneal. As to conditions: CD1, mouse, plasma. Summed up:
as §1

The nature of data set [6]: AUC (0.25 to 4 hrs) in CD1 mouse plasma at 5 mg/kg, ip administered as single dose at 4 hrs. In kind it is ADME, organism-based. Also noted: time 0.25-4 hr, dose 5 mg/kg, route intraperitoneal. The gist of the method:
as §1

A short description of data set [7]: Plasma concentration in CD1 mouse at 5 mg/kg, ip administered as single dose at 4 hrs. The data set is classed as ADME, organism-based. Details: dose 5 mg/kg, route intraperitoneal. The gist of the method:
as §1

For data set [8], the system named is Plasma. Description: Fraction unbound in CD1 mouse plasma at 5 mg/kg, ip dministered as single dose. The settings on record: in vivo. In kind it is ADME, organism-based. Also noted: dose 5 mg/kg, route intraperitoneal.
Data set [9] has as its system HEK293. Kind of data set: Stabilization of microtubule in HEK293 cells assessed as increase in acetylated alpha-tubulin at 1to 10 nM after 4 hrs by ELISA. The settings on record: Homo sapiens. The data set is classed as cell-based. The gist of the method:
(§3)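 In HEK293 cells, microtubule stabilization was read as compound-induced elevation of acetylated α-tubulin. Compounds were tested across a concentration series that included 1, 10 and 100 nM, with n = 4 per condition. Values are given as mean ± SEM.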

In data set [10] the test system is HEK293. Kind of data set: Stabilization of microtubule in HEK293 cells assessed as increase in acetylated alpha-tubulin after 4 hrs by ELISA. The settings on record: Homo sapiens. In kind it is cell-based. Summed up: as §3
In general terms: ELISA stands for enzyme-linked immunosorbent assay.

The nature of data set [11]: AUC (0.25 to 4 hrs) in CD1 mouse brain at 5 mg/kg, ip administered as single dose at 4 hrs. In kind it is ADME, organism-based. Also noted: time upper 4 hr, time lower 0.25 hr, dose 5 mg/kg, route intraperitoneal. Summed up: as §1
Data set [12] relates to Plasma. The description is as §2. In kind it is ADME, organism-based. Also noted: dose 5 mg/kg, route intraperitoneal. As to conditions: mouse, in vivo, 16 h, BLD = below limit of detection. The gist of the method: as §1
In data set [13] the test system is HEK293. Kind of data set: Stabilization of microtubule in HEK293 cells assessed as increase in acetylated alpha-tubulin at 100 nM after 4 hrs by ELISA. The data set is classed as cell-based. As to conditions: Homo sapiens. The gist of the method:
as §3

For `C=C/C=C\[C@H](C)[C@@H]1OC(=O)/C=C\C=C\[C@@H](C)[C@@H](O)C[C@H](O)/C=C\[C@H](C)[C@H](O)[C@@H](C)C[C@@H](C)CC[C@@H](O)[C@@H]1C` [DICTYOSTATIN], the result in the data set on Brain and in the data set with HEK293 [9] was Active. Moreover, the values for the Fu (in data set [1]; in the data set on Plasma [8]) were 0.5% and 0.9%, respectively. The compound also displayed an AUC(0-t) in data set [2] of 6.25 µM·h. Besides, the values for the concentration at 4 h in data set [3] and in data set [7] were 412 nM and 83 nM, respectively. The concentration at 16 h in data set [4] was determined as 383 nM; in data set [5] it was 77 nM. For the same compound, in [6], the AUC(0-t) at 4 h is 5.54 µM·h. Moreover, the Activity result in the data set with HEK293 [10] was “Dose-dependent effect”.
With `C=C/C=C\[C@H](C)[C@H](OC(N)=O)[C@@H](C)[C@H](O)[C@@H](C)C/C(C)=C\[C@H](C)[C@@H](O)[C@@H](C)/C=C\[C@@H](O)C[C@@H]1OC(=O)[C@H](C)[C@@H](O)[C@H]1C` [DISERMOLIDE], the AUC(0-t) at 4 h in data set [11] is 0.112 µM·h; in data set [6], 0.439 µM·h. In addition, in the data set with HEK293 [10], the Activity result is “Dose-dependent effect”.
As for `C/C1=C/C[C@@H](/C(C)=C/c2csc(C)n2)OC(=O)C[C@H](O)C(C)(C)C(=O)[C@H](C)[C@@H](O)[C@@H](C)CCC1` [EPOTHILONE D], the concentration at 4 h in data set [3] is 161 nM; in data set [7], 19 nM. Besides, the concentration at 16 h in data set [4] worked out at 111 nM. Besides, in the data set with Plasma [12], the Cp entry is “BLD”. The outcome in the data set with HEK293 [13] was Active. For the same compound, the Activity result in the data set on HEK293 [10] was “Dose-dependent effect”.

The AUC(0-t) is exposure summed from dosing to a finite time, without extrapolation to infinity. Lower therefore signals low exposure.
